How the values were obtained:
Type in all cases: functional
[1] = tested on: COLO 205; assay: Growth inhibition of human COLO205 cells after 48 hrs by sulforhodamine B assay; conditions: COLO 205, 48 h
How it was run: (§1)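 NCI-60 panel screen. Cells were exposed for 48 h at five concentrations between 10 nM and 100 μM. Cellular protein was read by sulforhodamine B staining, and GI50 and total growth inhibition (TGI) concentrations were derived.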

[2] = tested on: NCI-H522; assay: Growth inhibition of human NCI-H522 cells at 10 uM after 48 hrs by sulforhodamine B assay relative to control; conditions: NCI-H522, 48 h, read-out: GI
How it was run: (§2)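 NCI-60 human cancer cell line screen, single-dose pass: cells exposed to 10 μM for 48 h. Cellular protein content read out by sulforhodamine B staining, and growth inhibition expressed relative to untreated control.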

[3] = tested on: NCI-H460; assay: Growth inhibition of human NCI-H460 cells after 48 hrs by sulforhodamine B assay; conditions: NCI-H460, 48 h
How it was run: (§3)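 NCI-60 panel follow-up: five concentrations from 10 nM to 100 μM, 48 h exposure. Growth read by sulforhodamine B protein staining. GI50 derived from the concentration-response, with the concentration for total growth inhibition (TGI) also recorded when below 100 μM.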

[4] = tested on: UACC-257; assay: Growth inhibition of human UACC257 cells at 10 uM after 48 hrs by sulforhodamine B assay relative to control; conditions: UACC-257, 48 h, read-out: GI
How it was run: (§4)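 NCI-60 human cancer cell line screen, single dose of 10 μM for 48 h. Cellular protein content read by sulforhodamine B staining; growth inhibition expressed relative to untreated control.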

[5] = tested on: RXF 393; assay: Growth inhibition of human RXF393 cells after 48 hrs by sulforhodamine B assay; conditions: RXF 393, 48 h; how it was run: as §3
[6] = tested on: DU-145; assay: Growth inhibition of human DU145 cells at 10 uM after 48 hrs by sulforhodamine B assay relative to control; conditions: DU-145, 48 h, read-out: GI
How it was run: (§5)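 NCI-60 single-dose screen at 10 μM for 48 h. Percent growth inhibition was measured by sulforhodamine B staining of cellular protein.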

[7] = tested on: HL-60(TB); assay: Growth inhibition of human HL-60(TB) cells at 10 uM after 48 hrs by sulforhodamine B assay relative to control; conditions: HL-60, 48 h, read-out: GI
How it was run: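 NCI-60 human cancer cell line screen, single dose of 10 μM for 48 h. Growth inhibition measured by sulforhodamine B assay of cellular protein content.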

[8] = tested on: UACC-257; assay: Growth inhibition of human UACC257 cells after 48 hrs by sulforhodamine B assay; conditions: UACC-257, 48 h
How it was run: (§6)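 NCI-60 panel cells treated at five concentrations from 10 nM to 100 μM for 48 h. Read-out by sulforhodamine B protein stain. GI50 and total growth inhibition (TGI, if below 100 μM) taken from the concentration-response data.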

[9] = tested on: SF-268; assay: Growth inhibition of human SF268 cells after 48 hrs by sulforhodamine B assay; conditions: SF-268, 48 h; how it was run: as §3
[10] = tested on: RPMI-8226; assay: Growth inhibition of human RPMI8226 cells at 10 uM after 48 hrs by sulforhodamine B assay relative to control; conditions: RPMI-8226, 48 h, read-out: GI; how it was run: as §2
[11] = tested on: NCI/ADR-RES; assay: Growth inhibition of human NCI-ADR-RES cells at 10 uM after 48 hrs by sulforhodamine B assay relative to control; conditions: read-out: GI; how it was run: as §2
[12] = tested on: HCT-116; assay: Growth inhibition of human HCT116 cells after 48 hrs by sulforhodamine B assay; conditions: HCT-116, 48 h; how it was run: as §1
[13] = tested on: HT-29; assay: Growth inhibition of human HT-29 cells after 48 hrs by SRB assay; conditions: HT-29, 48 h
How it was run: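 In-house assay. Cells were seeded into 96-well plates at a density for exponential growth and treated with a concentration range for 48 h. They were then fixed in 10% (w/v) TCA and stained with sulforhodamine B. The 50% growth-inhibitory concentration relative to control cells was calculated as the mean of three repeats ± standard deviation.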

[14] = tested on: SK-OV-3; assay: Growth inhibition of human SKOV3 cells after 48 hrs by sulforhodamine B assay; conditions: SK-OV-3, 48 h; how it was run: as §3
[15] = tested on: HOP-62; assay: Growth inhibition of human HOP62 cells at 10 uM after 48 hrs by sulforhodamine B assay relative to control; conditions: HOP-62, 48 h, read-out: GI; how it was run: as §5
[16] = tested on: DU-145; assay: Growth inhibition of human DU145 cells after 48 hrs by sulforhodamine B assay; conditions: DU-145, 48 h; how it was run: as §1
[17] = tested on: SK-MEL-2; assay: Growth inhibition of human SK-MEL-2 cells after 48 hrs by sulforhodamine B assay; conditions: SK-MEL-2, 48 h; how it was run: as §3
[18] = tested on: SN12C; assay: Growth inhibition of human SN12C cells after 48 hrs by sulforhodamine B assay; how it was run: as §3
[19] = tested on: SR; assay: Growth inhibition of human SR cells after 48 hrs by sulforhodamine B assay; how it was run: as §6
[20] = tested on: BT-549; assay: Growth inhibition of human BT549 cells at 10 uM after 48 hrs by sulforhodamine B assay relative to control; conditions: BT-549, 48 h, read-out: GI; how it was run: as §5
[21] = tested on: A549; assay: Growth inhibition of human A549/ATCC cells at 10 uM after 48 hrs by sulforhodamine B assay relative to control; conditions: A549, 48 h, read-out: GI; how it was run: as §5
[22] = tested on: SK-MEL-5; assay: Growth inhibition of human SK-MEL-5 cells after 48 hrs by sulforhodamine B assay; conditions: SK-MEL-5, 48 h; how it was run: as §3
[23] = tested on: U-251; assay: Growth inhibition of human U251 cells after 48 hrs by sulforhodamine B assay; conditions: U-251, 48 h; how it was run: as §6
[24] = tested on: HCC 2998; assay: Growth inhibition of human HCC2998 cells at 10 uM after 48 hrs by sulforhodamine B assay relative to control; conditions: HCC 2998, 48 h, read-out: GI; how it was run: as §5
[25] = tested on: MDA-MB-231; assay: Growth inhibition of human MDA-MB-231 cells at 10 uM after 48 hrs by sulforhodamine B assay relative to control; conditions: MDA-MB-231, 48 h, read-out: GI; how it was run: as §5
[26] = tested on: IGROV-1; assay: Growth inhibition of human IGROV1 cells at 10 uM after 48 hrs by sulforhodamine B assay relative to control; conditions: IGROV-1, 48 h, read-out: GI; how it was run: as §5
[27] = tested on: T47D; assay: Growth inhibition of human T47D cells at 10 uM after 48 hrs by sulforhodamine B assay relative to control; conditions: read-out: GI; how it was run: as §4
[28] = tested on: OVCAR-5; assay: Growth inhibition of human OVCAR5 cells after 48 hrs by sulforhodamine B assay; conditions: OVCAR-5, 48 h; how it was run: as §3
[29] = tested on: A498; assay: Growth inhibition of human A498 cells at 10 uM after 48 hrs by sulforhodamine B assay relative to control; conditions: A498, 48 h, read-out: GI; how it was run: as §5
[30] = tested on: BT-549; assay: Growth inhibition of human BT549 cells after 48 hrs by sulforhodamine B assay; conditions: BT-549, 48 h; how it was run: as §1
[31] = tested on: SK-OV-3; assay: Growth inhibition of human SKOV3 cells at 10 uM after 48 hrs by sulforhodamine B assay relative to control; conditions: SK-OV-3, 48 h, read-out: GI; how it was run: as §2
[32] = tested on: LOX IMVI; assay: Growth inhibition of human LOXIMVI cells after 48 hrs by sulforhodamine B assay; how it was run: as §1
[33] = tested on: 786-0; assay: Growth inhibition of human 786-0 cells at 10 uM after 48 hrs by sulforhodamine B assay relative to control; conditions: 786-0, 48 h, read-out: GI; how it was run: as §5

Row | SMILES | GI50 [1] [µM] | inhibition of growth at 10 µM [2] [%] | GI50 [3] [µM] | inhibition of growth at 10 µM [4] [%] | GI50 [5] [µM] | inhibition of growth at 10 µM [6] [%] | inhibition of growth at 10 µM [7] [%] | GI50 [8] [µM] | GI50 [9] [µM] | inhibition of growth at 10 µM [10] [%] | inhibition of growth at 10 µM [11] [%] | GI50 [12] [µM] | GI50 [13] [µM] | GI50 [14] [µM] | inhibition of growth at 10 µM [15] [%] | GI50 [16] [µM] | GI50 [17] [µM] | GI50 [18] [µM] | GI50 [19] [µM] | inhibition of growth at 10 µM [20] [%] | also measured
1 | COc1ccccc1S(=O)(=O)Nc1ccc2c(c1)CN(C)C(=O)N2 | 3 | 73.9 | 9.3 | 66.2 | 7.9 | 22.2 | 78.1 | 3.6 | 28.8 | 95.7 | 31.1 | 4.5 | 3 | 4.9 | 55.7 | 28.8 | 29.5 | 6.8 | 3.7 | -0.7 | inhibition of growth at 10 µM [21]: 49.5%; GI50 [22]: 6.3 µM; GI50 [23]: 15.1 µM; inhibition of growth at 10 µM [24]: 35.6%; inhibition of growth at 10 µM [25]: 45.3%; inhibition of growth at 10 µM [26]: 76%; inhibition of growth at 10 µM [27]: 68.6%; GI50 [28]: 10.5 µM; inhibition of growth at 10 µM [29]: 103%; GI50 [30]: 14.8 µM; inhibition of growth at 10 µM [31]: 50.9%; GI50 [32]: 3.5 µM; TGI [32]: 21.4 µM; inhibition of growth at 10 µM [33]: 27.3%
2 | Cc1noc(C)c1-c1cc(O)cc(C(O)c2ccccc2)c1 (centres undefined) | 5.25 | 77.9 | 25.1 | 59.6 | 17.2 | 12.5 | 90 | 4.66 | 39.3 | 85.1 | 40.8 | 7.08 | 4.54 to 5.79 | 7.01 | 52.8 | 6.95 | 23.5 | 3.99 | 1.01 | 35.3 | inhibition of growth at 10 µM [21]: 44.6%; GI50 [22]: 5.95 µM; TGI [22]: 29.5 µM; GI50 [23]: 15 µM; inhibition of growth at 10 µM [24]: 37.8%; inhibition of growth at 10 µM [25]: 37.6%; inhibition of growth at 10 µM [26]: 54%; inhibition of growth at 10 µM [27]: 52.9%; GI50 [28]: 31.8 µM; inhibition of growth at 10 µM [29]: 103%; GI50 [30]: 28.2 µM; inhibition of growth at 10 µM [31]: 56.3%; GI50 [32]: 3.6 µM; TGI [32]: 80.5 µM; inhibition of growth at 10 µM [33]: 45.2%
